Compound activity as filed in PubChem.
Hits are enriched below; roughly 1.2% of the tested compounds scored in any of these assays.
CTSL1 counter – counter-screen for PFM18AAP inhibitors: inhibitors of F. hepatica cathepsin L1 | inhibition, % at 5.96 µM | hit rate 0.49% among 300,000 | AID 1906 | recombinant F. hepatica cathepsin L1, Z-Leu-Arg-MCA fluorescence;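 active = inhibition above the mean of all tested compounds plus 3 SD, set per screening campaign, cut at about 17% in these data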
TDP2 absorb – blocks human TDP2 phosphodiesterase activity | recombinant TDP2, T5PNP hydrolysis, p-nitrophenol absorbance 415 nm | inhibition, % at 12.8 µM | hit rate 0.34% among 370,000;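 active = inhibition above the mean of all tested compounds plus 3 SD, set per campaign, cut at about 25% in these data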
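Assay system: recombinant human TDP2 / Reagent: T5PNP substrate at 5 mM, a TopII-DNA adduct mimic / Measured by: epi absorbance from released p-nitrophenol / Evaluation: % inhibition relative to enzyme-containing and enzyme-free wells / Control set: enzyme-free and DMSO wells / Replicates: each compound tested once, singlicate / Schedule: enzyme reaction with compound for 2 h at 37 °C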
UBC9 SUMO inh – blocks human SUMOylation mediated by UBC9 | hit rate 0.36% among 290,000 | P63279 | HTRF SUMOylation assay, SAE1/SAE2 + UBC9, in vitro | inhibition, % at 35 µM; in the data active = inhibition above about 50%, passing the limit was not always enough
NSD2 HMT inh – blocks human histone methyltransferase NSD2; hit rate 0.54% among 310,000; inhibition, % at 12.5 µM; NSD2 peptide methylation, AlphaScreen, 120 min; in the data active = inhibition above about 50%
Target sequence (O96028 whole entry, looked up): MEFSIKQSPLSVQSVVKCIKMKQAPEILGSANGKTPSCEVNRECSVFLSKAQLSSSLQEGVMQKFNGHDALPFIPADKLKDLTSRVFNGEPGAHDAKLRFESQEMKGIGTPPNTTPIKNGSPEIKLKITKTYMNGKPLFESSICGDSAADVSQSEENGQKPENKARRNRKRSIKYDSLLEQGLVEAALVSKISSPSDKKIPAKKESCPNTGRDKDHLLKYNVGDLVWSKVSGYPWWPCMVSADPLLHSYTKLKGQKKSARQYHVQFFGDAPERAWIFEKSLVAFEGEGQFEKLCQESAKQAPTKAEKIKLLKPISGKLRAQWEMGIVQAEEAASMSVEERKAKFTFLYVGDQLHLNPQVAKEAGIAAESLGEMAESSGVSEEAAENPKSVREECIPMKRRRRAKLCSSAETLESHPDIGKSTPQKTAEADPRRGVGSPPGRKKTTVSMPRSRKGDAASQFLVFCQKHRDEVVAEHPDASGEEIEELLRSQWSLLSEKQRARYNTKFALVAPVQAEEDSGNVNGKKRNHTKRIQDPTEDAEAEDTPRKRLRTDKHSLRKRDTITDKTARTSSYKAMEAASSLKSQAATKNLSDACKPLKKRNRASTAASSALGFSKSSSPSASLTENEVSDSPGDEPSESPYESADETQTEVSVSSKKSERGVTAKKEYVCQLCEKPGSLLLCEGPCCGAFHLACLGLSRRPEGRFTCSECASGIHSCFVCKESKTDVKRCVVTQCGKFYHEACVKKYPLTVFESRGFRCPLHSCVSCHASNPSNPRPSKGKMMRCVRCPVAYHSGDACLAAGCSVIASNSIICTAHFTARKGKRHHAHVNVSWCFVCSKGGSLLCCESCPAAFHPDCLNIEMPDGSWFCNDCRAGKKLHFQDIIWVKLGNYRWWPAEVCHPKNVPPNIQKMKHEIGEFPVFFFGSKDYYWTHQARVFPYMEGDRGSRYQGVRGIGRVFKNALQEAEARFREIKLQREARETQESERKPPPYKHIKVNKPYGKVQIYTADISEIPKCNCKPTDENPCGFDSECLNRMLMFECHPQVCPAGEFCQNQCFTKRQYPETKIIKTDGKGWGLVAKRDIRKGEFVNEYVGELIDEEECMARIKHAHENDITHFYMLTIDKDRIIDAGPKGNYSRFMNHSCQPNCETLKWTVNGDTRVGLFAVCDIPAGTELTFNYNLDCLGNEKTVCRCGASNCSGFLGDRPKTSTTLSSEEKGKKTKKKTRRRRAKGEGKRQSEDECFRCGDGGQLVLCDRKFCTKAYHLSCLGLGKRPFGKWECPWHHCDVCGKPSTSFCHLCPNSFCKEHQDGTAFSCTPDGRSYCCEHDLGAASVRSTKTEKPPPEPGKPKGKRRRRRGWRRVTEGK
TDP2 inh conf – human TDP2 inhibition, confirmation. inhibition, % at 12.8 µM. shares compounds with TDP2 absorb. hit rate 22% among 1,100. recombinant human TDP2, absorbance read-out; in the data active = inhibition above about 25%
Alpha artifact – interferes with AlphaScreen signal, flagging NSD2 false positives; shares compounds with NSD2 HMT inh; hit rate 9.4% among 1,500; AlphaScreen artifact counterscreen, preloaded methylated H4 peptide; AC35, µM (series often up to 10 µM); call rule not given here
A number is an active result.

What do the screens show for `O=C1C(=O)c2ccccc2-c2ccccc21`?
CTSL1 counter: 110.0; TDP2 absorb: 68.0; UBC9 SUMO inh: 100.2; TDP2 inh conf: 90.0

Results for O=C(O)C1C2c3ccccc3C(=O)C1(C(=O)O)c1ccccc12 (stereo unspecified) ?
TDP2 absorb: inactive; NSD2 HMT inh: inactive

Results for c1ccc(-c2nc3ccccc3nc2-c2ccc(CN3CCC(n4nnc5ccccc54)CC3)cc2)cc1 ?
TDP2 absorb: inactive

How did CN(C)C(=O)On1c(-c2ccccc2)nc2ccc(Cl)cc21 do in these assays?
CTSL1 counter: inactive; TDP2 absorb: inactive; UBC9 SUMO inh: inactive; NSD2 HMT inh: inactive

How did O=C1C(Br)C2CCC1C2C(=O)O (stereo unspecified) do in these assays?
TDP2 absorb: inactive; NSD2 HMT inh: inactive

Results for COc1cc(/C=C2\C(=O)NC(=O)N(c3ccccc3)C2=O)cc(OC)c1O ?
CTSL1 counter: inactive; TDP2 absorb: inactive; UBC9 SUMO inh: inactive

Results for C/C=C1/CC(C)C(C)(O)C(=O)OCC2CCN3CCC(OC1=O)C23 (stereo unspecified) ?
CTSL1 counter: inactive; TDP2 absorb: inactive; UBC9 SUMO inh: inactive; NSD2 HMT inh: inactive

What do the screens show for `Cc1cc(/C=C2\C(=O)NC(=O)N(Cc3ccccc3Cl)C2=O)c(C)n1-c1ccc(C(=O)O)cc1`?
CTSL1 counter: inactive; TDP2 absorb: inactive; UBC9 SUMO inh: inactive; NSD2 HMT inh: 58; Alpha artifact: inactive

What do the screens show for `CCC(=NCCCN(CC)CC)c1c(O)n(C2CCCCC2)c(=O)[nH]c1=O`?
CTSL1 counter: inactive; TDP2 absorb: inactive; UBC9 SUMO inh: inactive; NSD2 HMT inh: 51; Alpha artifact: inactive

What do the screens show for `CCCC(=O)NC1=C(N2CC2)C(=O)C(NC(=O)CCC)=C(N2CC2)C1=O`?
TDP2 absorb: inactive; NSD2 HMT inh: 92; Alpha artifact: inactive

What do the screens show for `CC(C)OC(=O)Nc1ccc(N=C(N)N[N+](=O)[O-])cc1`?
CTSL1 counter: inactive; TDP2 absorb: inactive; UBC9 SUMO inh: inactive; NSD2 HMT inh: inactive

Results for CN1CCN(c2ccc(N)cc2Cl)CC1 ?
CTSL1 counter: inactive; TDP2 absorb: inactive; UBC9 SUMO inh: inactive; NSD2 HMT inh: 77; Alpha artifact: inactive

How did CC(=O)N(C)C1=Nc2ccc(Cl)cc2C(c2ccccc2)=[N+]([O-])C1 do in these assays?
TDP2 absorb: inactive; NSD2 HMT inh: 54; Alpha artifact: inactive

What do the screens show for `Cc1cc(/C=C2\C(=O)NC(=O)N(Cc3ccccc3)C2=O)c(C)n1-c1ccc(Cl)c(C(=O)O)c1`?
CTSL1 counter: inactive; TDP2 absorb: inactive; UBC9 SUMO inh: 59; NSD2 HMT inh: 137; Alpha artifact: inactive

Results for COCCCNC(=O)c1c(NC(=O)c2ccco2)n(Cc2ccccc2)c2nc3ccccc3nc12 ?
CTSL1 counter: inactive; TDP2 absorb: inactive; UBC9 SUMO inh: 98; NSD2 HMT inh: 106; Alpha artifact: inactive

How did CCCNC(=O)c1c(N)n(Cc2ccco2)c2nc3ccccc3nc12 do in these assays?
CTSL1 counter: inactive; UBC9 SUMO inh: inactive; NSD2 HMT inh: inactive

What do the screens show for `CCOC(=O)c1c(N)n(CCCOC(=O)c2ccco2)c2nc3ccccc3nc12`?
CTSL1 counter: inactive; TDP2 absorb: inactive; UBC9 SUMO inh: inactive; NSD2 HMT inh: inactive

How did COCCCn1c(N)c(C(=O)OCCOC)c2nc3ccccc3nc21 do in these assays?
CTSL1 counter: inactive; TDP2 absorb: 50; UBC9 SUMO inh: inactive; NSD2 HMT inh: 73; TDP2 inh conf: inactive; Alpha artifact: inactive

How did O=c1c2ccccc2nc(/C=C/c2ccccc2F)n1-c1ccccc1O do in these assays?
CTSL1 counter: inactive; TDP2 absorb: inactive; UBC9 SUMO inh: inactive; NSD2 HMT inh: inactive

What do the screens show for `O=C1NC(=O)C(Sc2ccccc2[N+](=O)[O-])C(=O)N1`?
CTSL1 counter: inactive; TDP2 absorb: 51; UBC9 SUMO inh: inactive; NSD2 HMT inh: 85; TDP2 inh conf: 33; Alpha artifact: inactive

How did Cc1cc(/C=C2\C(=O)NC(=O)N(Cc3ccco3)C2=O)c(C)n1-c1ccc(C(=O)O)cc1 do in these assays?
CTSL1 counter: inactive; TDP2 absorb: inactive; UBC9 SUMO inh: inactive

What do the screens show for `CC[C@@H](CO)C1CC2NC3CC4(c5ccccc5N(C)[C@@H]24)C(O)C31` (stereo partly specified)?
CTSL1 counter: inactive; TDP2 absorb: inactive

Results for COCCNC(=O)c1c(N)n(CCC(C)C)c2nc3ccccc3nc12 ?
CTSL1 counter: inactive; TDP2 absorb: inactive; UBC9 SUMO inh: inactive; NSD2 HMT inh: inactive

Results for CCN(CC)CCCN=C(C)c1c(O)n(C2CCCCC2)c(=O)[nH]c1=O ?
CTSL1 counter: inactive; TDP2 absorb: inactive; UBC9 SUMO inh: inactive; NSD2 HMT inh: inactive

How did O=C1C(=O)c2cccc3cccc1c23 do in these assays?
CTSL1 counter: inactive; TDP2 absorb: inactive; UBC9 SUMO inh: inactive; NSD2 HMT inh: inactive

What do the screens show for `CCCCNC(=O)c1c(N)n(CCCOC)c2nc3ccccc3nc12`?
CTSL1 counter: inactive; TDP2 absorb: 36; UBC9 SUMO inh: 99; NSD2 HMT inh: 106; TDP2 inh conf: inactive; Alpha artifact: inactive

Results for O=c1cccc2n1CC1CC2CN(c2ncnc3c2cnn3-c2ccc(Cl)cc2)C1 (stereo unspecified) ?
CTSL1 counter: inactive; TDP2 absorb: inactive; UBC9 SUMO inh: inactive; NSD2 HMT inh: inactive

How did COC1C(O)C(C)OC(OC2C(Oc3cccc4c(O)c5c(=O)oc6ccc(C)c7c(=O)oc(c34)c5c67)OC(C)C(O)C2O)C1O (stereo unspecified) do in these assays?
TDP2 absorb: inactive; NSD2 HMT inh: 66; Alpha artifact: inactive

Results for Clc1ccccc1Nc1ncnc(-n2cccc2)n1 ?
CTSL1 counter: inactive; TDP2 absorb: inactive; UBC9 SUMO inh: inactive; NSD2 HMT inh: 128; Alpha artifact: inactive

What do the screens show for `CNc1ccc2oc(C[C@H]3O[C@@]4(CC[C@H]3C)O[C@H]([C@H](C)C(=O)c3ccc[nH]3)[C@H](C)C[C@H]4C)nc2c1C(=O)O`?
CTSL1 counter: inactive; TDP2 absorb: 29.4; UBC9 SUMO inh: inactive; TDP2 inh conf: inactive

How did O=C1NC(=O)C(C2CCOC2=O)N1 (stereo unspecified) do in these assays?
TDP2 absorb: inactive; NSD2 HMT inh: inactive

What do the screens show for `CCNCCNc1ccc([N+](=O)[O-])c2cccnc12`?
CTSL1 counter: inactive; TDP2 absorb: inactive; UBC9 SUMO inh: inactive; NSD2 HMT inh: 100; Alpha artifact: inactive

What do the screens show for `O=[N+]([O-])c1ccc(N(CCO)CCO)c2c1no[n+]2[O-]`?
TDP2 absorb: inactive; NSD2 HMT inh: 135; Alpha artifact: inactive

Results for CCOC(=O)c1c(NS(=O)(=O)c2ccccc2)n(CCCOC)c2nc3ccccc3nc12 ?
CTSL1 counter: inactive; TDP2 absorb: 91; UBC9 SUMO inh: 100; NSD2 HMT inh: 68; TDP2 inh conf: 73; Alpha artifact: inactive

How did CC1(C)CC(=O)C(C2(O)C(=O)NC(=O)NC2=O)=C(O)C1 do in these assays?
CTSL1 counter: inactive; TDP2 absorb: 53.5; UBC9 SUMO inh: inactive; TDP2 inh conf: 50.4

What do the screens show for `CC1CC(C)(O)CC(C(O)CC2CC(=O)NC(=O)C2)C1=O` (stereo unspecified)?
TDP2 absorb: inactive; NSD2 HMT inh: inactive
